Pf Dd2 inh = P. falciparum Dd2 growth inhibitors, primary screen, SYBR Green fluorescence, single dose replicates; activity change, % at 10 µM; hit rate 2.3% among 94,000; AID 1159554, 2015; 72 h; hits give low values; in the data active = activity change below about -80%; inconclusive = no clear call, values can overlap the other calls
T cruzi growth-1 = T. cruzi intracellular proliferation inhibitors, primary screen, cell-based, beta-gal Tulahuen parasites, NIH3T3 host, luminescence | T. cruzi beta-gal in NIH3T3, GalScreen luminescence, 90 h | inhibition, % at 8.34 µM | hit rate 5.9% among 77,000;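 active = mean inhibition above about 93%, with at least 55% of replicates each passing it, limit read from the data, passing the limit was not always enough; inconclusive = only one of those two conditions holds; inactive = neither condition holds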
IDH1 R132H inh = inhibitors of IDH1 R132H reductase, primary screen, biochemical, plate reader, single point; diaphorase/resazurin fluorescence, 60 min; inhibition, % at 10 µM; hit rate 0.18% among 70,000; AID 624101, 2012; in the data active = inhibition above about 34%; inconclusive = no clear call, values can overlap the other calls; inactive = below about 11%
KDM4C inh = inhibitors of GASC-1 (KDM4C) histone demethylase, primary screen, biochemical, single concentration HTS. Lysine-specific demethylase 4C (Homo sapiens), Q9H3R0. GST-KDM4C 2-372, H3K9me3 peptide, LANCE TR-FRET. inhibition, % at 12.5 µM. hit rate 0.15% among 96,000. AID 720574, 2013;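 active = mean replicate inhibition above about 25%, with at least 55% of replicates also reaching it, limit read from the data, passing the limit was not always enough; inconclusive = only one of those two conditions met; inactive = neither condition met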
Target sequence (Q9H3R0 2-372 limits assumed): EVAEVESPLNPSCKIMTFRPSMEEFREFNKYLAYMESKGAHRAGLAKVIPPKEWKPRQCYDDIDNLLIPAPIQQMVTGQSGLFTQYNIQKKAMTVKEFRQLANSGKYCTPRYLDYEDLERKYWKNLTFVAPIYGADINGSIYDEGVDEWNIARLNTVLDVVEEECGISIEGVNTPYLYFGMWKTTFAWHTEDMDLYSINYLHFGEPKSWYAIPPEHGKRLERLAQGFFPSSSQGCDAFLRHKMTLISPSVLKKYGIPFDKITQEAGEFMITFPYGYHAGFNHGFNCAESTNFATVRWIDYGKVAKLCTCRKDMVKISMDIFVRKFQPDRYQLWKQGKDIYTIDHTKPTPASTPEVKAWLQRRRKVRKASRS
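reagent = H3K9me3 peptide substrate, Fe(II), 2-oxoglutarate | system = GST-tagged GASC-1 (JMJD2C) catalytic fragment, aa 2-372 | amount = enzyme final amount 10 nM | read-out = Fall in 671/618 emission ratio as inhibition | medium = HEPES buffer, pH 7.5, plus ascorbate | schedule = 30 min reaction, 60 min detection, RT | measured by = LANCE TR-FRET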
T cruzi growth-2 = T. cruzi intracellular proliferation inhibitors, confirmation, cell-based, NIH3T3 host, beta-gal parasite, luminescence, cherry-pick. inhibition, % at 8.35 µM. shares compounds with T cruzi growth-1. T. cruzi beta-gal in NIH3T3, GalScreen luminescence, 90 h. hit rate 72% among 5,600;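 active = mean replicate inhibition above about 95% and at least 55% of replicates individually reaching it, limit read from the data; inconclusive = only one of the two criteria is met; inactive = neither criterion is met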
T cruzi growth-3 = inhibitors of intracellular T. cruzi replication, confirmation, NIH3T3 host cells, beta-gal parasites, cherry-pick, set 2; shares compounds with T cruzi growth-1; T. cruzi beta-gal in NIH3T3, GalScreen luminescence, 90 h; inhibition, % at 2.09 µM; hit rate 21% among 5,600;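 active = mean inhibition above about 95%, with at least 55% of replicates also reaching it, limit read from the data; inconclusive = meets just one of the two conditions; inactive = meets neither condition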
3T3 cytotox = cytotoxicity in mouse NIH/3T3 fibroblasts, confirmation, cytotoxicity control for T. cruzi proliferation inhibitor project, cell-based, cherry-pick, single point. hit rate 14% among 5,600. NIH/3T3 viability, CellTiter-Glo ATP luminescence, 90 h. cytotoxicity (signal decrease), % at 8.35 µM. shares compounds with T cruzi growth-1;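 active = mean signal decrease across replicates above about 35% based on untreated-well scatter, with enough replicates individually passing, limit read from the data; inconclusive = no rule stated though some were filed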
3T3 cytotox 2 = NIH/3T3 fibroblast cytotoxicity, confirmation, cytotoxicity control, cell-based, cherry-pick, single point, set 2 | shares compounds with T cruzi growth-1 | hit rate 56% among 5,600 | inhibition, % at 24.9 µM | NIH/3T3 viability, CellTiter-Glo ATP luminescence, 90 h | AID 651744, 2012;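 active = mean loss of cell viability signal at or above a set limit, and enough replicates individually reaching it; inconclusive = meets only the mean limit or only the replicate share; inactive = meets neither condition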
Large screens that a line does not name were inactive (follow-up assays come after a bar, where shown); ! = not active in a repeat. In the library only some 5.8% were active in any assay of this set; here they are far more common.

C[C@@H]1CN([C@@H](C)CO)C(=O)c2cc(/C=C/c3ccccc3)cnc2O[C@H]1CN(C)Cc1ccccc1F	T cruzi growth-1 127.2 | T cruzi growth-2 inconclusive | T cruzi growth-3 107.9 | 3T3 cytotox inactive | 3T3 cytotox 2 105.0
C[C@@H]1CCCCO[C@@H](CN(C)C(=O)CCC(F)(F)F)[C@@H](C)CN([C@H](C)CO)C(=O)c2cc(N(C)C)ccc2O1	T cruzi growth-1 98.9! | T cruzi growth-2 inactive | T cruzi growth-3 inactive | 3T3 cytotox inactive | 3T3 cytotox 2 inactive
CCC(=O)N1CC[C@H]2[C@@H]1c1cc(-c3cccc(OC)c3)ccc1N(C)[C@H]2CO	T cruzi growth-1 99 (no result: IDH1 R132H inh) | T cruzi growth-2 101 | T cruzi growth-3 inactive | 3T3 cytotox inactive | 3T3 cytotox 2 inactive
Cc1ccc(-c2ccc3c(c2)O[C@@H](CN(C)Cc2cccnc2)[C@@H](C)CN([C@@H](C)CO)S3(=O)=O)cc1	T cruzi growth-1 102 | T cruzi growth-2 inactive | T cruzi growth-3 inactive | 3T3 cytotox 52 | 3T3 cytotox 2 94
O=C(NCCc1ccccc1)[C@@H]1N[C@@H]2c3ccc(-c4ccccc4)c(=O)n3C[C@@H]2[C@H]1CO	none (no result: IDH1 R132H inh)
COc1cccc(S(=O)(=O)N(C)C[C@@H]2Oc3ncc(C#CCC(C)C)cc3C(=O)N([C@@H](C)CO)C[C@H]2C)c1	T cruzi growth-1 111.2 (no result: IDH1 R132H inh) | T cruzi growth-2 107.4 | T cruzi growth-3 inactive | 3T3 cytotox inactive | 3T3 cytotox 2 76.5
O=C(Cc1ccncc1)NCC[C@@H]1CC[C@H](NC(=O)C2CCCC2)[C@@H](CO)O1	none (no result: T cruzi growth-1)
CCC(=O)N1CCC2(CC1)CN(C(=O)Nc1ccccc1F)[C@@H](CO)c1c2c2ccc(OC)cc2n1C	none (no result: T cruzi growth-1, IDH1 R132H inh)
O=C(Nc1nccs1)[C@@H]1[C@@H](CO)[C@@H]2Cn3c(cccc3=O)[C@@H]2N1C(=O)C1CCC1	T cruzi growth-1 101 (no result: IDH1 R132H inh) | T cruzi growth-2 inactive | T cruzi growth-3 inactive | 3T3 cytotox inactive | 3T3 cytotox 2 inactive
COc1ccc(NC(=O)N(C)C[C@@H]2Oc3ccc(NS(=O)(=O)c4ccc(OC)cc4)cc3CC(=O)N([C@@H](C)CO)C[C@@H]2C)cc1	none
COc1ccc(CN2C[C@@H](O)COC[C@H]3O[C@H](CC(=O)NCc4ccccc4Cl)CC[C@@H]32)cc1	none (no result: IDH1 R132H inh)
O=C([C@H]1N[C@H]2c3ccc(/C=C/c4ccccc4)c(=O)n3C[C@H]2[C@@H]1CO)N1CCCCC1	T cruzi growth-1 active (no result: Pf Dd2 inh, IDH1 R132H inh) | T cruzi growth-2 inactive | T cruzi growth-3 inactive | 3T3 cytotox inactive | 3T3 cytotox 2 inactive
C[C@@H]1CN([C@@H](C)CO)C(=O)c2cc(NC(=O)C3CCCCC3)ccc2O[C@@H]1CN(C)Cc1ccc(C(F)(F)F)cc1	T cruzi growth-1 72.2 | T cruzi growth-2 inactive | T cruzi growth-3 inactive | 3T3 cytotox inactive | 3T3 cytotox 2 31.4
COc1ccc(NC(=O)N(C)C[C@H]2Oc3cc(C#CCC(C)C)ccc3S(=O)(=O)N([C@@H](C)CO)C[C@H]2C)cc1	T cruzi growth-1 100.2 (no result: KDM4C inh) | T cruzi growth-2 107.7 | T cruzi growth-3 inactive | 3T3 cytotox inactive | 3T3 cytotox 2 58.1
COc1c(C2OCC(O)C(O)C2O)c(O)cc2oc(-c3ccc(OC4OC(C)C(O)C(O)C4O)cc3)cc(=O)c12 (centres undefined)	none (no result: Pf Dd2 inh, T cruzi growth-1, KDM4C inh)

Assay outcomes as filed in PubChem.
